Results of several laboratories.
Protocols differ between the studies behind these lines.
Target: Serine/threonine-protein kinase Nek7 (NEK7, Homo sapiens, UniProt Q8TDX7)

`N#Cc1ccc(Nc2ccc3[nH]c(=O)[nH]c3c2)c(Cl)c1` has a remaining binding of 100% (cell-free assay; competition with immobilised ligand; 1 µM).
For `Cn1c2c(Cl)c(Cl)ccc2c2cn[nH]c(=O)c21`, the ΔTm was 0 °C (thermal stability; DSF; 10 µM).
`O=C1NC(=O)c2cc(Nc3ccc(F)cc3)c(Nc3ccc(F)cc3)cc21` has a remaining signal of 103% (cell-free assay; 0.5 µM).
With `CC(C)(O)[C@H]1CC[C@H](Nc2ccc3ncc(-c4cccc(C(F)(F)F)c4)n3n2)CC1` the remaining activity was 93.6% (enzyme activity; inhibitor; 1 µM).
`CN1CCC2(CC1)NC(=O)c1c(c3ccc(Cl)c(Cl)c3n1C)C2C#N` (racemic) has a ΔTm of -0.4 °C (thermal stability; DSF; 10 µM).
With `CCOC(=O)c1cc2cc(-c3cc(C(=O)NCc4ccc(C(=O)O)cc4)nn3C)ccc2[nH]1` the remaining binding was 100% (cell-free assay; competition with immobilised ligand; 0.1 µM).
With `CCN1CCN(Cc2ccc(NC(=O)c3ccc(C)c(Oc4ccnc5[nH]ccc45)c3)cc2C(F)(F)F)CC1` the inhibition was 0.277% (target engagement in cells; inhibitor; chemoproteomics; A-375; 5 µM).
For `CCOc1cc(-c2nncn2C)ccc1Nc1ncc2cc(C)nc(NCC(C)(C)C)c2n1`, the inhibition was under 15% (enzyme activity; inhibitor; FRET; 1 µM).
For `CCN(CC)c1ccc(C2=NNC(=O)CC2C)cc1[N+](=O)[O-]` (stereo not drawn), the remaining activity was 107% (enzyme activity; inhibitor; 10 µM).
For `Cc1noc([C@H]2C[C@@H](c3ccc(C(F)(F)F)cc3)CN(C(=O)N3CCS(=O)(=O)C3)C2)n1`, the remaining binding was 100% (cell-free assay; competition with immobilised ligand; 1 µM).
`CCN(CC)CCNC(=O)c1c(C)[nH]c(/C=C2\C(=O)Nc3ccc(F)cc32)c1C` has an inhibition of -8% (enzyme activity; inhibitor; 0.3 µM).
With `O=c1nc(-c2ccccn2)sc2ccccc12` the remaining binding was 75% (binding; competition with immobilised ligand; 1 µM).
`N#CC1c2c([nH]c3c(Cl)c(Cl)ccc23)C(=O)NC12CCCCC2` (racemic) gave a ΔTm of 0.2 °C (thermal stability; DSF; 10 µM).
The inhibition of `CC/C(=N\NC(=O)NCc1cccc(O)c1)c1ccc(O)c(C)c1O` is reported as 6.5% (enzyme activity; inhibitor; 0.1 µM).
With `CN1CCN(c2cnc3c(C4CCN(C(=O)c5ccc(OC(F)(F)F)cc5N)CC4)ncnc3c2)CC1` the remaining binding was 100% (cell-free assay; competition with immobilised ligand; 1 µM).
`Cc1ccc(Nc2nccc(N(C)c3ccc4c(C)n(C)nc4c3)n2)cc1S(N)(=O)=O` gave an inhibition of -6% (enzyme activity; inhibitor; 10 µM).
With `Cc1ccc(C(=O)Nc2ccc(CN3CCN(C)CC3)c(C(F)(F)F)c2)cc1C#Cc1cnc2cccnn12` the remaining activity was 93% (enzyme activity; inhibitor; 23.5 nM).
The remaining activity of `COc1cc(Cl)c(C(=O)N[C@@H](CN[C@H]2CC[C@@H](N)CC2)Cc2ccc(C#N)cc2)cc1-c1ccc(CN[C@H](C)c2ccc(C)cc2)o1` is reported as 99% (enzyme activity; inhibitor; 1 µM).
`CNC(=O)c1cc(Oc2ccc(NC(=O)Nc3ccc(Cl)c(C(F)(F)F)c3)cc2)ccn1` gave an inhibition of -9% (enzyme activity; inhibitor; 0.3 µM).
`N#CCCc1ccc2c(c1)-c1[nH]c3ccc([N+](=O)[O-])cc3c1CC(=O)N2` has a remaining signal of 87.4% (cell-free assay; 0.5 µM).
`CO[C@@H](C)c1c(Nc2ccc([C@@H](N(C)C(=O)C3CCS(=O)(=O)CC3)C(F)(F)F)cc2)cnc2cc(Cl)nn12` has a remaining binding of 91% (cell-free assay; competition with immobilised ligand; 1 µM).
With `CC1(C)NC(=O)c2[nH]c3c(Cl)c(Cl)ccc3c2C1C#N` (stereo not drawn) the ΔTm was -0.4 °C (thermal stability; DSF; 10 µM).
The remaining activity of `O=C(Nc1cnn(-c2csc(C(=O)NC3COC3)c2)c1)Nc1ccccc1Cl` is reported as 102% (enzyme activity; inhibitor; 5 µM).
For `CC(C)(C)c1nc(-c2cccc(NS(=O)(=O)c3c(F)cccc3F)c2F)c(-c2ccnc(N)n2)s1`, the remaining activity was 42% (enzyme activity; inhibitor; radiometric; 1 µM).
The remaining binding of `Nc1c(C(=O)NCc2ccc(C(=O)NCCCC3CCCCC3)cc2)cnn1-c1ccccc1` is reported as 99% (cell-free assay; competition with immobilised ligand; 0.1 µM).
`CCCCNc1ncc2c(-c3ccc(F)cc3)nn(C[C@H]3CC[C@H](N)CC3)c2n1` gave an inhibition of 6.6% (target engagement in cells; inhibitor; chemoproteomics; 20 mM).
The ΔTm of `Cn1c2c(c3ccc(Cl)c(Cl)c31)C(C#N)C1(CCNCC1)NC2=O` (racemic) is reported as -0.1 °C (thermal stability; DSF; 10 µM).
For `c1ccc(CNc2nc(N3CCOc4ccccc43)nc3c2CCCC3)cc1`, the inhibition was -6% (target engagement in cells; inhibitor; chemoproteomics; 20 mM).
For `Cc1c(C(=O)O)cc(-c2ccc(C3CCNCC3)cc2)c2ccc(-c3ccc(C(F)(F)F)cc3)cc12`, the remaining binding was 100% (binding; competition with immobilised ligand; 1 µM).
The ΔTm of `Cn1c2c(c3ccc(Cl)c(Cl)c31)C(C#N)C1(CCCC1)NC2=O` (stereo not drawn) is reported as 0 °C (thermal stability; DSF; 10 µM).
